These results are taken from ChEMBL document CHEMBL4145661, “H2O2/Peroxynitrite-Activated Hydroxamic Acid HDAC Inhibitor Prodrugs Show Antileukemic Activities against AML Cells” (ACS Med Chem Lett, 2018).

Active and inactive are the calls of the source. The rule behind the calls is not given here. A value given as a limit tells only on which side of the number the result lay.

What is called inhibition is the share of the control response that was lost under treatment. In general, IC50 refers to the concentration needed to halve the response being measured.

The subject of data set [1] is MV4-11. In words: Cytotoxicity against human MV4-11 cells assessed as reduction in cell viability at 0.05 to 0.5 uM cotreated with up to 500 nM of 4-CPA measured after 72 hrs by MTT assay. It is filed as functional, cell-based. For orientation: Formazan colour is commonly taken as a measure of viable cells.
For data set [2], the system named is PBMC. In words: Cytotoxicity against human PBMC assessed as reduction in cell viability after 72 hrs by MTT assay. It is filed as functional, cell-based. In short, it runs like this:
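Peripheral blood mononuclear cells from two healthy donors, viability measured by MTT assay.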

Data set [3] concerns U-937. In words: Cytotoxicity against human U937 cells assessed as reduction in cell viability at 0.25 to 2.5 uM after 72 hrs by MTT assay. It is filed as functional, cell-based.
Data set [4] relates to MV4-11. Put plainly: Cytotoxicity against human MV4-11 cells assessed as reduction in cell viability at 2.5 uM pretreated with GSH for 2 hrs followed by compound addition measured after 72 hrs by MTT assay. It is filed as functional, cell-based.
For data set [5], the target named is T1, Histone deacetylase (Homo sapiens) (UniProt Q13547+O15379+Q9UBN7+Q92769+Q9UQL6+Q8WUI4+Q9BY41+Q96DB2+P56524+Q9UKV0+Q969S8). Put plainly: Inhibition of HDAC in human MV4-11 cells assessed as increase in acetylation of alpha-tubulin after 6 hrs by Western blot analysis. It is filed as cell-based. The gist of the method:
(§1)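 Western blot of MV4-11 cells after 6 h exposure at the indicated concentrations, probing acetyl-histone H4 and acetyl-α-tubulin. Densitometry normalized to GAPDH, fold change relative to SAHA treatment. Blot representative of three experiments.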
In general terms: In western blotting, separated proteins are transferred to a membrane and probed.

The target in data set [6] is T1, Histone deacetylase (Homo sapiens). In words: Inhibition of HDAC in human U937 cells assessed as increase in acetylation of histone H4 after 6 hrs by Western blot analysis. Type of data set: cell-based.
Data set [7] concerns MV4-11. Put plainly: Cytotoxicity against human MV4-11 cells assessed as reduction in cell viability at 2.5 uM pretreated with LPS for 2 hrs followed by compound addition measured after 72 hrs by MTT assay. It is filed as functional, cell-based.
In data set [8] the target is T1, Histone deacetylase (Homo sapiens). In words: Inhibition of HDAC in human PBMC assessed as increase in acetylation of alpha-tubulin at 5 to 10 uM after 6 hrs by Western blot analysis. It is filed as cell-based. In short, it runs like this:
(§2)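 Peripheral blood mononuclear cells from one healthy donor, treated at 5 and 10 μM and compared against vehicle control. Acetyl-histone H4 and acetyl-α-tubulin assessed by Western blot.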

In data set [9] the test system is MV4-11. Put plainly: Potentiation of cytarabine-induced cytotoxicity against human MV4-11 cells assessed as increase in cleaved PARP level at 2.5 uM after 24 hrs by Western blot analysis. It is filed as functional, cell-based. In short, it runs like this:
(§3)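 MV4-11 cells exposed 24 h to prodrug (2.5 or 0.5 μM) and/or cytarabine (0.5 μM). Cleaved caspase-3 and cleaved PARP-1 detected by Western blot.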

The test system of data set [10] is MV4-11. Put plainly: Cytotoxicity against human MV4-11 cells assessed as reduction in cell viability after 72 hrs by MTT assay. The note with it: MV4-11, 72 h.
Data set [11] can be described thus: Chemical stability of the compound in PBS at 100 uM at pH 7.4 after 72 hrs at 37 degC in presence of GSH by HPLC method. It is filed as physicochemical. The note with it: buffer, pH 7.4, 72 h.
The subject of data set [12] is U-937. Put plainly: Cytotoxicity against human U937 cells assessed as reduction in cell viability after 72 hrs by MTT assay. The note with it: U-937, 72 h.
Data set [13] addresses T1, Histone deacetylase (Homo sapiens). Put plainly: Inhibition of HDAC in human PBMC assessed as increase in acetylation of histone H4 at 5 to 10 uM after 6 hrs by Western blot analysis. Type of data set: cell-based. In short, it runs like this:
as §2

Data set [14] shares this target. Put plainly: Inhibition of HDAC in human U937 cells assessed as increase in acetylation of alpha-tubulin after 6 hrs by Western blot analysis. Type of data set: cell-based.
Data set [15] has as its system MV4-11. In words: Cytotoxicity against human MV4-11 cells assessed as reduction in cell viability at 2.5 uM pretreated with catalase for 2 hrs followed by compound addition measured after 72 hrs by MTT assay. Type of data set: functional, cell-based.
The subject of data set [16] is MV4-11. Put plainly: Cytotoxicity against human MV4-11 cells assessed as reduction in cell viability at 2.5 uM pretreated with BSO for 2 hrs followed by compound addition measured after 72 hrs by MTT assay. It is filed as functional, cell-based.
For data set [17], the system named is MV4-11. In words: Cytotoxicity against human MV4-11 cells assessed as reduction in cell viability at 2.5 uM pretreated with SOD for 2 hrs followed by compound addition measured after 72 hrs by MTT assay. It is filed as functional, cell-based.
The subject of data set [18] is MV4-11. In words: Cytotoxicity against human MV4-11 cells assessed as reduction in cell viability at 2.5 uM pretreated with GSHEE for 2 hrs followed by compound addition measured after 72 hrs by MTT assay. It is filed as functional, cell-based.
The subject of data set [19] is MV4-11. Put plainly: Potentiation of cytarabine-induced cytotoxicity against human MV4-11 cells assessed as reduction in cell viability at 2.5 uM after 72 hrs by MTT assay. Type of data set: functional, cell-based. The gist of the method: (§4)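 MV4-11 cells given prodrug (2.5 or 0.5 μM) with cytarabine for 72 h. Viability by MTT; mean ± SD, n = 6.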
For data set [20], the target named is T1, Histone deacetylase (Homo sapiens). In words: Inhibition of HDAC in human MV4-11 cells assessed as increase in acetylation of histone H4 after 6 hrs by Western blot analysis. Type of data set: cell-based. In short, it runs like this:
as §1

Data set [21] has as its system MV4-11. In words: Potentiation of cytarabine-induced cytotoxicity against human MV4-11 cells assessed as increase in cleaved caspase 3 level at 2.5 uM after 24 hrs by Western blot analysis. It is filed as functional, cell-based. In short, it runs like this:
as §3

Data set [22] deals with MV4-11. Put plainly: Potentiation of cytarabine-induced cytotoxicity against human MV4-11 cells assessed as increase in cleaved PARP level at 0.5 uM after 24 hrs by Western blot analysis. Type of data set: functional, cell-based. The gist of the method:
as §3

The test system of data set [23] is MV4-11. In words: Potentiation of cytarabine-induced cytotoxicity against human MV4-11 cells assessed as reduction in cell viability at 0.5 uM after 72 hrs by MTT assay. It is filed as functional, cell-based. In short, it runs like this: as §4
Data set [24] concerns MV4-11. Put plainly: Potentiation of cytarabine-induced cytotoxicity against human MV4-11 cells assessed as increase in cleaved caspase 3 level at 0.5 uM after 24 hrs by Western blot analysis. Type of data set: functional, cell-based. The gist of the method: as §3
Data set [25] concerns the target T1, Histone deacetylase (Homo sapiens). The note with it: at 1 µM.
The test system of data set [26] is MV4-11. In words: Cytotoxicity against human MV4-11 cells assessed as reduction in cell viability at 0.25 to 1 uM cotreated with 4-CPA measured after 72 hrs by MTT assay. It is filed as functional, cell-based.
Data set [27] has as its system MV4-11. In words: Cytotoxicity against human MV4-11 cells assessed as reduction in cell viability up to 10 uM after 72 hrs by MTT assay. It is filed as functional, cell-based.

For the molecule `O=C(CCCCCCC(=O)Nc1ccccc1)NO`, the result in data set [1] was inactive. Moreover, the outcome in [2] was Active.
As to `COC(=O)CCCCCCOc1c(OC)cc(/C=C/C(=O)N2CCC=CC2=O)cc1OC`, the result in [3] was inactive.
For `O=C(CCCCCCC(=O)Nc1ccccc1)NOCc1ccc(B(O)O)cc1`, the outcome in data set [4], in data set [15] and in data set [18] was inactive. For the same molecule, the inhibition entry in data set [5], in [6], in data set [14] and in [20] was “Dose-dependent effect” throughout. Also, the IC50 in data set [2] was more than 10 µM; in [10] it was 3.07 µM; in data set [12], 6.13 µM. In addition, the result in data set [7], in data set [9], in [16], in data set [17], in data set [19] and in data set [21] was Active. The inhibition result in [8] and in [13] was “inactive” each time. For the same molecule, the Stability result in data set [11] was “Stable”.
As to `COc1cc(/C=C/C(=O)N2CCC=CC2=O)cc(OC)c1OCCCCCCC(=O)NOCc1ccc(B(O)O)cc1`, the inhibition entry in data set [5], in [6], in data set [14] and in data set [20] was “Dose-dependent effect” throughout. The IC50 in [2] was 7.6 to 10 µM; in data set [10], 0.7 µM; in data set [12] it was 1.61 µM. The inhibition entry in data set [8] and in data set [13] was “inactive” in each case. Moreover, the outcome in data set [22], in data set [23] and in [24] was Active.
On to `COc1cc(/C=C/C(=O)N2CCC=CC2=O)cc(OC)c1OCCCCCCC(=O)NO`, for which the inhibition in data set [25] came out at 32%. Also, the result in [26] was Active.
With `O=C(CCCCCCC(=O)Nc1ccccc1)NCCc1ccc(B(O)O)cc1`, the outcome in [27] was inactive.
On to `CC(=O)Oc1ccc(CCl)cc1`, for which the IC50 in data set [10] was found to be 1.13 µM.
